According to ChEMBL document CHEMBL5303300, “EUbOPEN Chemogenomics Library - Multiplex” (2023):
Several values for one entry are separate records, joined by “and”; a condition that tells them apart may be missing. Equal values may be shown once.

Tested on: Fibroblast
Assay: Multiplex assay against human fibroblast
Type: toxicity, cell-based
Conditions: number of replicates 2
Procedure, shortened: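 Tubulin, mitochondrial-mass and membrane-permeability phenotypes are per cents of healthy-nucleus cells. Cells were gated by CellPathfinder machine learning into Hoechst high-intensity objects or normal cells, normal cells into healthy, pyknosed or fragmented nuclei, and pyknosed cells into mitotic or apoptotic. Before that, live cells stained at seeding with Hoechst33342, BioTracker Green Microtubule Cytoskeleton Dye, MitoTracker Red and Annexin V Alexa Fluor 680 were imaged on a CQ1 microscope at 37°C and 5% CO2 after compound addition.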

[1] = 12 h, 10 µM, compound concentration 10 uM
[2] = 24 h, 10 µM, compound concentration 10 uM
[3] = 48 h, 10 µM, compound concentration 10 uM
[4] = 12 h, 1 µM, compound concentration 1 uM
[5] = 24 h, 1 µM, compound concentration 1 uM
[6] = 48 h, 1 µM, compound concentration 1 uM

Compound: C[C@@H]1CC[C@@]2(OC1)O[C@H]1[C@@H](O)[C@H]3[C@@H]4CC[C@H]5C[C@@H](O[C@@H]6O[C@H](CO)[C@H](O[C@@H]7O[C@H](CO)C(O)[C@H](O[C@@H]8OC[C@@H](O)[C@H](O)[C@H]8O)[C@H]7O[C@@H]7O[C@H](CO)[C@H](O)[C@H](O[C@@H]8O[C@H](CO)[C@@H](O)[C@H](O)[C@H]8O)[C@H]7O)[C@H](O)[C@H]6O)[C@H](O)C[C@]5(C)[C@H]4CC[C@]3(C)[C@H]1[C@@H]2C (some centres not stated) [DIGITONIN]
- Population Apoptotic (%) [1]: 44% and 47% and 48% and 42%
- Population Fragmented Nuclei (%) [1]: 9% and 12% and 13% and 8%
- Population Healthy Nuclei (%) [1]: 76% and 61% and 68% and 72%
- Population Hoechst High Intensity Objects (%) [1]: 0%
- Population Membrane Permeable-Phenotype (%) [1]: 6% and 4% and 1%
- Population Mitochondria Different-Phenotype (%) [1]: 0% and 1% and 2%
- Population Mitotic Cells (%) [1]: 56% and 52% and 51% and 57%
- Population Normal (%) [1]: 100%
- Population Pyknosed Nuclei (%) [1]: 13% and 26% and 18% and 19%
- Population Tubulin-Different-Phenotype (%) [1]: 10% and 4% and 8% and 6%
- Total Cell Count [1]: 181 and 157 and 188 and 182
- Population Apoptotic (%) [2]: 55% and 53% and 47% and 66%
- Population Fragmented Nuclei (%) [2]: 11% and 12%
- Population Healthy Nuclei (%) [2]: 77% and 55% and 71% and 69%
- Population Hoechst High Intensity Objects (%) [2]: 0% and 1%
- Population Membrane Permeable-Phenotype (%) [2]: 6% and 2%
- Population Mitochondria Different-Phenotype (%) [2]: 0% and 1% and 3%
- Population Mitotic Cells (%) [2]: 45% and 46% and 52% and 33%
- Population Normal (%) [2]: 100% and 98%
- Population Pyknosed Nuclei (%) [2]: 11% and 32% and 17%
- Population Tubulin-Different-Phenotype (%) [2]: 11% and 3% and 7% and 12%
- Total Cell Count [2]: 171 and 168 and 198 and 188
- Population Apoptotic (%) [3]: 90% and 64% and 75% and 60%
- Population Fragmented Nuclei (%) [3]: 12% and 14% and 15%
- Population Healthy Nuclei (%) [3]: 81% and 64% and 68%
- Population Hoechst High Intensity Objects (%) [3]: 0%
- Population Membrane Permeable-Phenotype (%) [3]: 5% and 1% and 7%
- Population Mitochondria Different-Phenotype (%) [3]: 0% and 1%
- Population Normal (%) [3]: 100% and 99%
- Population Tubulin-Different-Phenotype (%) [3]: 6% and 5%
- Total Cell Count [3]: 169 and 162 and 205 and 188

Compound: COCCNC1CCC(Nc2cc(-c3csc(NCC4(C#N)CCOCC4)n3)c(Cl)cn2)CC1 (configuration not stated)
- Population Apoptotic (%) [4]: 50% and 31%
- Population Fragmented Nuclei (%) [4]: 7% and 12%
- Population Healthy Nuclei (%) [4]: 73% and 67%
- Population Hoechst High Intensity Objects (%) [4]: 0%
- Population Membrane Permeable-Phenotype (%) [4]: 2% and 7%
- Population Mitochondria Different-Phenotype (%) [4]: 1% and 2%
- Population Mitotic Cells (%) [4]: 50% and 68%
- Population Normal (%) [4]: 99%
- Population Pyknosed Nuclei (%) [4]: 19% and 20%
- Population Tubulin-Different-Phenotype (%) [4]: 13% and 12%
- Total Cell Count [4]: 154 and 189
- Population Apoptotic (%) [1]: 48% and 47%
- Population Fragmented Nuclei (%) [1]: 10% and 15%
- Population Healthy Nuclei (%) [1]: 70% and 68%
- Population Hoechst High Intensity Objects (%) [1]: 0%
- Population Membrane Permeable-Phenotype (%) [1]: 12% and 13%
- Population Mitochondria Different-Phenotype (%) [1]: 5% and 10%
- Population Mitotic Cells (%) [1]: 51% and 52%
- Population Normal (%) [1]: 99% and 100%
- Population Pyknosed Nuclei (%) [1]: 18% and 16%
- Population Tubulin-Different-Phenotype (%) [1]: 79% and 67%
- Total Cell Count [1]: 219 and 209
- Population Apoptotic (%) [5]: 55% and 74%
- Population Fragmented Nuclei (%) [5]: 10% and 4%
- Population Healthy Nuclei (%) [5]: 71% and 80%
- Population Hoechst High Intensity Objects (%) [5]: 0%
- Population Membrane Permeable-Phenotype (%) [5]: 4% and 6%
- Population Mitochondria Different-Phenotype (%) [5]: 3% and 0%
- Population Mitotic Cells (%) [5]: 44% and 25%
- Population Normal (%) [5]: 99% and 100%
- Population Pyknosed Nuclei (%) [5]: 17% and 15%
- Population Tubulin-Different-Phenotype (%) [5]: 20% and 19%
- Total Cell Count [5]: 163 and 170
- Population Apoptotic (%) [2]: 53% and 65%
- Population Fragmented Nuclei (%) [2]: 14% and 13%
- Population Healthy Nuclei (%) [2]: 72% and 73%
- Population Hoechst High Intensity Objects (%) [2]: 1% and 0%
- Population Membrane Permeable-Phenotype (%) [2]: 11%
- Population Mitochondria Different-Phenotype (%) [2]: 18%
- Population Mitotic Cells (%) [2]: 46% and 34%
- Population Normal (%) [2]: 98% and 100%
- Population Pyknosed Nuclei (%) [2]: 12%
- Population Tubulin-Different-Phenotype (%) [2]: 87% and 70%
- Total Cell Count [2]: 206 and 210
- Population Apoptotic (%) [6]: 59% and 68%
- Population Fragmented Nuclei (%) [6]: 9% and 11%
- Population Healthy Nuclei (%) [6]: 57% and 55%
- Population Hoechst High Intensity Objects (%) [6]: 0%
- Population Membrane Permeable-Phenotype (%) [6]: 14%
- Population Mitochondria Different-Phenotype (%) [6]: 3% and 1%
- Population Mitotic Cells (%) [6]: 40% and 31%
- Population Normal (%) [6]: 100%
- Population Pyknosed Nuclei (%) [6]: 33% and 32%
- Population Tubulin-Different-Phenotype (%) [6]: 30% and 22%
- Total Cell Count [6]: 154 and 174
- Population Apoptotic (%) [3]: 54% and 76%
- Population Fragmented Nuclei (%) [3]: 15% and 13%
- Population Healthy Nuclei (%) [3]: 64% and 67%
- Population Hoechst High Intensity Objects (%) [3]: 0% and 1%
- Population Membrane Permeable-Phenotype (%) [3]: 12% and 10%
- Population Mitochondria Different-Phenotype (%) [3]: 18% and 16%
- Population Mitotic Cells (%) [3]: 45% and 23%
- Population Normal (%) [3]: 99%
- Population Pyknosed Nuclei (%) [3]: 20% and 19%
- Population Tubulin-Different-Phenotype (%) [3]: 81% and 71%
- Total Cell Count [3]: 207 and 200
